Reference: ChEMBL document CHEMBL1799961, “N-Acylhydrazones as inhibitors of PDE10A” (Bioorg Med Chem Lett, 2011)
The source made the active and inactive calls. The rule behind the calls is not given here.

Tests used:
[1] = target: T1, cAMP and cAMP-inhibited cGMP 3',5'-cyclic phosphodiesterase 10A (Mus musculus, UniProt Q8CA95); assay: Inhibition of mouse PDE10A assessed as inhibition of hydrolysis of [3H]cGMP to [3H]GMP after 20 mins by scintillation counting
T1 sequence (Q8CA95 whole entry): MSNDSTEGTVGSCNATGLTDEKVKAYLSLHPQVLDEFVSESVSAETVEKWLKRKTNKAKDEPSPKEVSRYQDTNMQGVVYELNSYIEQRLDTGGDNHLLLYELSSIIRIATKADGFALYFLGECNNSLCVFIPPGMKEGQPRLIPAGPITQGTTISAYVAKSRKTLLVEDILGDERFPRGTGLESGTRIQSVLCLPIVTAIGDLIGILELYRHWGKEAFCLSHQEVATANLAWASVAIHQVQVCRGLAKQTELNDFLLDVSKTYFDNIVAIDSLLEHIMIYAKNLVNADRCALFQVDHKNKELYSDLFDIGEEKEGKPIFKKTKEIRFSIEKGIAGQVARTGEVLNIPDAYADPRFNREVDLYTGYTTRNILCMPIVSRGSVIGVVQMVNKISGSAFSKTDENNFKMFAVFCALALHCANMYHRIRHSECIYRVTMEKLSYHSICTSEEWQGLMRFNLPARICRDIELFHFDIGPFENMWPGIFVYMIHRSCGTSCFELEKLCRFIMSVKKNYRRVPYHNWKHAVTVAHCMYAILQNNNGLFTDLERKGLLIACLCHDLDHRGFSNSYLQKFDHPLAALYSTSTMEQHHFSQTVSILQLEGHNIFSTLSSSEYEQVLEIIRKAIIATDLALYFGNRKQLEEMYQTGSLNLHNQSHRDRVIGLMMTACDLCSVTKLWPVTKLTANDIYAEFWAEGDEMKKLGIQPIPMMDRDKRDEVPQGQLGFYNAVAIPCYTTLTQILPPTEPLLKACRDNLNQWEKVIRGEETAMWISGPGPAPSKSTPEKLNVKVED
In short: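 Reaction was started with mouse PDE10 (25 ng/ml final) and run 20 min at 30 °C. Stopped with yttrium silicate SPA beads, scintillation counted 1–2 h later. IC50 from curve fitting.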

[2] = Half life in rat at 4 mg/kg, iv; assay type: ADME, organism-based; parameters: dose 4 mg/kg, route intravenous; details: in vivo
In short: (§1)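 Rat pharmacokinetics, dosed iv at 4 mg/kg and po at 9 mg/kg.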

[3] = Clearance in rat at 4 mg/kg, iv; assay type: ADME, organism-based; parameters: dose 4 mg/kg, route intravenous; details: in vivo; in short: as §1
[4] = Volume of distribution at steady state in rat at 4 mg/kg, iv; assay type: ADME, organism-based; parameters: dose 4 mg/kg, route intravenous; details: in vivo, read-out: Vdss; in short: as §1
[5] = Tmax in rat at 9 mg/kg, po; assay type: ADME, organism-based; parameters: dose 9 mg/kg, route oral; details: in vivo; in short: as §1
[6] = Cmax in rat at 9 mg/kg, po; assay type: ADME, organism-based; parameters: dose 9 mg/kg, route oral; details: in vivo; in short: as §1
[7] = Oral bioavailability in rat at 9 mg/kg; assay type: ADME, organism-based; details: in vivo; in short: as §1
Mus musculus [8] = assay: Behavioral effect in mouse assessed as reduction in conditioned avoidance response at 10 to 30 mg/kg, ip administered 20 mins prior testing; assay type: functional, organism-based
In short: (§2)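 Mice trained in a shuttle-box to avoid foot-shock after a conditional stimulus, until at least 25 avoidances in 30 trials. Dosing was ip in 30 mM H3PO4, 0.2% tween 80, 5% DMSO, 20 min before testing; controls got vehicle. Eight mice per group. Paired-sample t-test compared each animal with its vehicle-injected performance on the previous day.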

Mus musculus [9] = assay: Behavioral effect in ip dosed mouse assessed as reduction in conditioned avoidance response compound administered 20 mins prior testing; assay type: functional, organism-based; in short: as §2
Mus musculus [10] = assay: Antipsychotic activity in mouse assessed as inhibition of PCP-induced hyperlocomotion at 20 mg/kg, ip administered 20 mins prior testing; assay type: functional, organism-based; parameters: dose 20 mg/kg
In short: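 PCP-induced hyperlocomotion in mice: 20 mg/kg ip in 30 mM H3PO4, 0.2% tween 80, 5% DMSO, dosed 20 min before testing; PCP given ip 10 min before testing. Controls got vehicle. Normal activity range 500–1000. Eight mice per group; t-test for each interval.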

Mus musculus [11] = organism: Mus musculus; assay: Selectivity ratio of IC50 for mouse PDE1A to IC50 for mouse PDE10A
In short: (§3)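 Reaction started by adding enzyme (mouse PDE10 at 25 ng/ml final); 20 min at 30 °C. Stopped with yttrium silicate SPA beads, scintillation read 1–2 h later. IC50s from curve fits; ratio of other-PDE IC50 to PDE10A IC50.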

Mus musculus [12] = organism: Mus musculus; assay: Selectivity ratio of IC50 for mouse PDE2A to IC50 for mouse PDE10A; in short: as §3
Mus musculus [13] = organism: Mus musculus; assay: Selectivity ratio of IC50 for mouse PDE3A to IC50 for mouse PDE10A; in short: as §3
Mus musculus [14] = organism: Mus musculus; assay: Selectivity ratio of IC50 for mouse PDE4A to IC50 for mouse PDE10A; in short: as §3
Mus musculus [15] = organism: Mus musculus; assay: Selectivity ratio of IC50 for mouse PDE5A to IC50 for mouse PDE10A; in short: as §3
Mus musculus [16] = organism: Mus musculus; assay: Selectivity ratio of IC50 for mouse PDE7A to IC50 for mouse PDE10A; in short: as §3
Mus musculus [17] = organism: Mus musculus; assay: Selectivity ratio of IC50 for mouse PDE8A to IC50 for mouse PDE10A; in short: as §3
Mus musculus [18] = organism: Mus musculus; assay: Selectivity ratio of IC50 for mouse PDE9A to IC50 for mouse PDE10A; in short: as §3
Mus musculus [19] = organism: Mus musculus; assay: Selectivity ratio of IC50 for mouse PDE11A to IC50 for mouse PDE10A; in short: as §3

## COc1cc(/C=N/NC(=O)CSc2cc(C)nc3ccccc23)cc(OC)c1Br
[1]
  IC50: 4.8 nM

## COc1ccc(/C=N/NC(=O)CNc2cc(C)nc3ccccc23)cc1OC
[1]
  IC50: 8000 nM

## COc1cc(/C=N/NC(=O)CSc2cc(C)nc3ccccc23)ccc1C#N
[1]
  IC50: 160 nM

## COc1cc(/C=N/NC(=O)CSc2cc(C)nc3ccccc23)ccc1F
[1]
  IC50: 190 nM

## COc1ccccc1SCC(=O)N/N=C/c1cc(OC)c(OC)c(OC)c1
[1]
  IC50: 660 nM

## COc1cc(/C=N/NC(=O)CSc2ccc([N+](=O)[O-])c3ccccc23)cc(OC)c1OC
[1]
  IC50: 100 nM

## COc1cc(/C=N/NC(=O)CSc2cccc3cccnc23)cc(OC)c1OC
[1]
  IC50: 190 nM

## COc1ccc(/C=N/NC(=O)CSc2cc(C)nc3ccccc23)cc1
[1]
  IC50: 1400 nM

## COc1cc(/C=N/NC(=O)CSc2cc(C)nc3ccccc23)cc(C#N)c1OC
[1]
  IC50: 11 nM

## COc1cc(/C=N/NC(=O)CSc2cc(C)nc3ccccc23)ccc1C
[1]
  IC50: 100 nM

## COc1ccc(/C=N/NC(=O)CSc2cc(C)nc3ccccc23)cc1OC
[1]
  IC50: 49 nM

## COc1cc(Br)c(/C=N/NC(=O)CSc2cc(C)nc3ccccc23)cc1OC
[1]
  IC50: 77 nM

## COc1cc(/C=N/NC(=O)CSc2ccc3ccccc3n2)cc(OC)c1OC
[1]
  IC50: 140 nM

## COc1cc(/C=N/NC(=O)CSc2ccnc3cc(Cl)ccc23)cc(OC)c1OC
[1]
  IC50: 28 nM

## COc1cc(/C=N/NC(=O)CSc2ccncn2)cc(OC)c1OC
[1]
  IC50: 1070 nM

## COc1cc(F)c(/C=N/NC(=O)CSc2cc(C)nc3ccccc23)cc1OC
[1]
  IC50: 190 nM

## COc1cc(/C=N/N(C)C(=O)CSc2cc(C)nc3ccccc23)cc(OC)c1OC
[1]
  IC50: 26 nM

## COc1cc(/C=N/NC(=O)CSc2ccncc2)cc(OC)c1OC
[1]
  IC50: 550 nM

## COc1ccc(/C=N/NC(=O)CSc2cc(C)nc3ccccc23)c(Br)c1OC
[1]
  IC50: 4800 nM

## COc1cc(/C=N/NC(=O)CSc2cc(C)nc3ccccc23)cc(OC)c1
[1]
  IC50: 150 nM

## COc1cc(Cl)c(/C=N/NC(=O)CSc2cc(C)nc3ccccc23)cc1OC
[1]
  IC50: 200 nM

## CCOc1cc(/C=N/NC(=O)CSc2cc(C)nc3ccccc23)ccc1OC
[1]
  IC50: 260 nM

## COc1ccc(/C=N/NC(=O)CSc2cc(C)nc3ccccc23)cc1F
[1]
  IC50: 620 nM

## COc1cc(/C=N/NC(=O)CSc2cc(C)nc3ccccc23)ccc1C(F)(F)F
[1]
  IC50: 250 nM

## COc1ccc(/C=N/NC(=O)COc2cc(C)nc3ccccc23)cc1OC
[1]
  IC50: 1600 nM

## COc1ccc(/C=N/NC(=O)CSc2cc(C)nc3ccccc23)cc1OC(F)(F)F
[1]
  IC50: 1700 nM

## COc1ccc(/C=N/NC(=O)CSc2cc(C)nc3ccccc23)c(Cl)c1OC
[1]
  IC50: 4600 nM

## COc1cc(/C=N/NC(=O)CSc2cc(C)nc3ccccc23)ccc1Cl
[1]
  IC50: 87 nM

## COc1ccc2nc(C)cc(SCC(=O)N/N=C/c3cc(OC)c(OC)c(OC)c3)c2c1
[1]
  IC50: 8 nM
[2]
  half-life: 11.3 h
[3]
  clearance: 55 mL/min/kg
[4]
  Vd: 17.4 L/kg
[5]
  Tmax: 0.25 h
[6]
  Cmax: 539 ng/mL
[7]
  bioavailability: 21%
Mus musculus [8]
  Activity: Active
Mus musculus [9]
  Activity: Dose-dependent effect
Mus musculus [10]
  inhibition: Active
Mus musculus [11]
  Ratio IC50: > 110
Mus musculus [12]
  Ratio IC50: > 110
Mus musculus [13]
  Ratio IC50: > 110
Mus musculus [14]
  Ratio IC50: > 110
Mus musculus [15]
  Ratio IC50: > 110
Mus musculus [16]
  Ratio IC50: > 110
Mus musculus [17]
  Ratio IC50: > 110
Mus musculus [18]
  Ratio IC50: > 110
Mus musculus [19]
  Ratio IC50: > 110

## COc1ccc(/C=N/NC(=O)CSc2cc(C)nc3ccccc23)cc1Cl
[1]
  IC50: 220 nM

## COc1cc(/C=N/NC(=O)CSc2ccc(-c3ccccc3)cc2)cc(OC)c1OC
[1]
  IC50: 260 nM

## Cc1cc(SCC(=O)N/N=C/c2ccc(OC(F)F)c(OC(F)F)c2)c2ccccc2n1
[1]
  IC50: 310 nM

## COc1cc(/C=N/NC(=O)CSc2cc(C)nc3ccccc23)cc(OC)c1C#N
[1]
  IC50: 14 nM

## COc1cc(/C=N/NC(=O)CSc2cc(C)nc3ccccc23)cc(Br)c1OC
[1]
  IC50: 30 nM

## COc1ccc(/C=N/NC(=O)CSc2cc(C)nc3ccccc23)cc1OC(C)C
[1]
  IC50: 660 nM

## COc1cccc(/C=N/NC(=O)CSc2cc(C)nc3ccccc23)c1
[1]
  IC50: 1200 nM

## COc1ccc(/C=N/NC(=O)CSc2cc(C)nc3ccccc23)cc1C(F)(F)F
[1]
  IC50: 420 nM

## COc1ccc(/C(C)=N/NC(=O)CSc2cc(C)nc3ccccc23)cc1OC
[1]
  IC50: 180 nM

## COc1cc(/C=N/NC(=O)CSc2ccc(OC(F)(F)F)cc2)cc(OC)c1OC
[1]
  IC50: 860 nM

## COc1cc(/C=N/NC(=O)CSc2ccnc3ccccc23)cc(OC)c1OC
[1]
  IC50: 24 nM

## COc1cc(/C=N/NC(=O)CN(C)c2cc(C)nc3ccccc23)cc(OC)c1OC
[1]
  IC50: 360 nM

## COc1cc(/C=N/NC(=O)CSc2cc(C)nc3ccccc23)cc(F)c1OC
[1]
  IC50: 51 nM

## COc1cc(/C=N/NC(=O)CSc2cc(C)nc3ccccc23)cc(Cl)c1OC
[1]
  IC50: 45 nM

## COc1cc(/C=N/NC(=O)CSc2cc(C)nc3ccccc23)ccc1Br
[1]
  IC50: 93 nM

## COc1cc(/C=N/NC(=O)CSc2cc(C)nc3ccccc23)cc(OC)c1OC
[1]
  IC50: 10 nM
